Measurements as given in article PMC5094435 (Saudi Pharmaceutical Journal : SPJ, 2015).
Values after ≈ are worked out from the molar mass of the structure shown. Values joined by “and” are separate entries in the source; they are usually repeats but may differ in a detail not shown here. Equal values may be shown once.

Experiments:
[1] = system: Staphylococcus aureus (MTCC 96); assay: Antibacterial activity; format: cell-based; settings: MTCC96, read-out: MIC, S. aureus
Procedure, shortened: (§1)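 Screened by a standard method against S. aureus MTCC 96, B. subtilis MTCC 121, E. coli MTCC 1652 and P. aeruginosa MTCC 741. Ciprofloxacin was the reference antibiotic. Only compounds active at 100 μg/mL went on to MIC determination.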

[2] = system: Escherichia coli (MTCC 1652); assay: Antibacterial activity; format: cell-based; settings: Escherichia coli, MTCC1652, read-out: MIC, E. coli
Procedure, shortened: as §1

[3] = system: Pseudomonas aeruginosa (MTCC 741); assay: Antibacterial activity; format: cell-based; settings: Pseudomonas aeruginosa, MTCC741, read-out: MIC, P. aeruginosa
Procedure, shortened: as §1

[4] = system: Bacillus subtilis (MTCC 121); assay: Antibacterial activity; format: cell-based; settings: MTCC121, read-out: MIC, B. subtilis
Procedure, shortened: as §1

Aspergillus niger = assay: Antifungal activity; format: cell-based; settings: read-out: MIC, A. niger
Procedure, shortened: (§2)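 Run by the poison food technique against Aspergillus niger and Aspergillus flavus. Fluconazole was the reference drug.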

Aspergillus flavus = assay: Antifungal activity; format: cell-based; settings: read-out: MIC, A. flavus
Procedure, shortened: as §2

[5] = system: carrageenan induced edema; assay: Anti-inflammatory activity, carrageenan induced rat paw edema; format: in vivo, Wistar rats; settings: inhibition of edema, rats
Procedure, shortened: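 Used the Winter et al. paw oedema method in Wistar rats of either sex (160–200 g), housed six per cage and acclimatised 48 h. Percent inhibition of oedema was calculated at 1, 2, 3 and 4 h. Diclofenac served as the standard drug.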

[6] = system: tail immersion (hot water 55 °C); assay: Central analgesic activity, tail immersion method; format: in vivo, Swiss albino mice; settings: mice, mean ± SEM; for Central analgesic activity [tail immersion (reaction time in min)] 1 h: 1 h after the dosing; for Central analgesic activity [tail immersion (reaction time in min)] 2 h: 2 h after the dosing
Procedure, shortened: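 Used the same mice from the writhing test after a washout period. Each mouse was held in a restrainer and the protruding tail (up to 5 cm) was dipped in 55 °C water. Withdrawal time was recorded as reaction time at 1 h and 2 h post-dose. Data are mean ± SEM, analysed by ANOVA followed by Dunnett's t test.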

[7] = system: acetic acid induced writhing; assay: Peripheral analgesic activity, acetic acid induced writhing method; format: in vivo, Swiss Albino mice; settings: mice; for Peripheral analgesic activity (writhing test) No. of writhing: mean ± SEM; for Peripheral analgesic activity (writhing test) % Protection: vs control group
Procedure, shortened: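 Writhing was induced with aqueous acetic acid in Swiss albino mice (20–30 g) of either sex, six per group. % Protection = (Wc − Wt)/Wc × 100, where Wc and Wt are the mean writhing counts of the control and test groups.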

mucosal damage = assay: Acute ulcerogenic activity; format: in vivo, Albino rats; settings: rats, mean ± SEM
Procedure, shortened: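 Conducted in Albino rats (160–200 g, housed six per cage, acclimatised 48 h) following Cioli et al. Gastric mucosal damage was scored at the end of the study. Ulcerogenic potential (severity index) came from comparing the mean score of each treated group with that of the control rats.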

Work on O=C1C(=Cc2cc3cc(Cl)ccc3nc2Cl)C=C(c2ccc3ccccc3c2)N1Cc1ccccc1 [Compound 7b, 1-Benzyl-3-[(2,6-dichloroquinolin-3-yl)methylene]-5-(naphthalene-2-yl)-1H-pyrrol-2(3H)-one] yielded an MIC [1] of 25 µg/mL (≈ 49.3 µM), an MIC [2] of 12.5 µg/mL (≈ 24.6 µM) and an MIC [3] of over 100 µg/mL. The MIC [4] was 25 µg/mL (≈ 49.3 µM), the MIC (Aspergillus niger) was 50 µg/mL (≈ 98.5 µM) and the MIC (Aspergillus flavus) was 25 µg/mL (≈ 49.3 µM). For the same compound, the “% Inhibition ± SEM After 1 h” value [5] was 84 ± 0.06^∗∗ %, the “% Inhibition ± SEM After 2 h” value [5] was 74 ± 0.21^∗∗ % and the “% Inhibition ± SEM After 3 h” value [5] was 70 ± 0.23^∗ %. The “Central analgesic activity [tail immersion (reaction time in min)] 1 h” value [6] was 2.4 ± 0.3 min, the “Central analgesic activity [tail immersion (reaction time in min)] 2 h” value [6] was 3.4 ± 0.2 min and the “Peripheral analgesic activity (writhing test) No. of writhing” value [7] was 25.4 ± 4.8. The “Peripheral analgesic activity (writhing test) % Protection” value [7] was 39.52% and the “Ulcerogenic activity (severity index)” value (mucosal damage) was 0.36 ± 0.35^∗.

Work on O=C1C(=Cc2cc3cc([N+](=O)[O-])ccc3nc2Cl)C=C(c2ccc3ccccc3c2)N1Cc1ccccc1 [Compound 7d, 1-Benzyl-3-[(2-chloro-6-nitroquinolin-3-yl)methylene]-5-(naphthalene-2-yl)-1H-pyrrol-2(3H)-one] yielded an MIC [1] of 25 µg/mL (≈ 48.3 µM), an MIC [2] of 25 µg/mL (≈ 48.3 µM) and an MIC [3] of over 100 µg/mL. For the same compound, the MIC [4] was 25 µg/mL (≈ 48.3 µM), the MIC (Aspergillus niger) was 25 µg/mL (≈ 48.3 µM) and the MIC (Aspergillus flavus) was 50 µg/mL (≈ 96.5 µM). For the same compound, the “% Inhibition ± SEM After 1 h” value [5] was 83 ± 0.06^∗∗ %, the “% Inhibition ± SEM After 2 h” value [5] was 73 ± 0.15^∗∗ % and the “% Inhibition ± SEM After 3 h” value [5] was 66 ± 0.26%. For the same compound, the “Central analgesic activity [tail immersion (reaction time in min)] 1 h” value [6] was 3.2 ± 0.4^∗ min, the “Central analgesic activity [tail immersion (reaction time in min)] 2 h” value [6] was 5.4 ± 1.9 min and the “Peripheral analgesic activity (writhing test) No. of writhing” value [7] was 21.0 ± 10.0^∗. The “Peripheral analgesic activity (writhing test) % Protection” value [7] was 50% and the “Ulcerogenic activity (severity index)” value (mucosal damage) was 0.40 ± 0.32.

Work on O=C1C(=Cc2cc3cc(Cl)ccc3nc2Cl)C=C(c2ccc(-c3ccccc3)cc2)N1Cc1ccccc1 [Compound 7f, 1-Benzyl-3-[(2,6-dichloroquinolin-3-yl)methylene]-5-(biphenyl-4-yl)-1H-pyrrol-2(3H)-one] yielded an MIC [1] of 12.5 µg/mL (≈ 23.4 µM), an MIC [2] of 25 µg/mL (≈ 46.9 µM) and an MIC [3] of 50 µg/mL (≈ 93.7 µM). For the same compound, the MIC [4] was 12.5 µg/mL (≈ 23.4 µM), the MIC (Aspergillus niger) was 25 µg/mL (≈ 46.9 µM) and the MIC (Aspergillus flavus) was 50 µg/mL (≈ 93.7 µM). For the same compound, the “% Inhibition ± SEM After 1 h” value [5] was 84 ± 0.12%, the “% Inhibition ± SEM After 2 h” value [5] was 74 ± 0.19^∗∗ % and the “% Inhibition ± SEM After 3 h” value [5] was 63 ± 0.14^∗ %. For the same compound, the “Central analgesic activity [tail immersion (reaction time in min)] 1 h” value [6] was 3.2 ± 0.2^∗ min, the “Central analgesic activity [tail immersion (reaction time in min)] 2 h” value [6] was 6.2 min and 6.2 ± 1.5^∗ min and the “Peripheral analgesic activity (writhing test) No. of writhing” value [7] was 12.8 ± 3.8^∗∗. The “Ulcerogenic activity (severity index)” value (mucosal damage) was 0.53 ± 0.12.
